The test system of data set [1] is MDCK. In words: Cytotoxicity against dog MDCK cells assessed as loss of cell viability incubated for 24 hrs followed by compound wash out measured after 24 hrs by trypan blue exclusion assay. The class given is cell-based, Canis lupus familiaris. In short, it runs like this: (§1)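 Confluent MDCK monolayers plated at 2×10^5/ml were treated after 24 h with compound at 5–40 μg/ml and incubated a further 24 h. Assessed by microscopic examination of morphology, Trypan blue exclusion for viability, and cell counts for multiplication rate.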

In data set [2] the test system is MDCK. The experiment in a line: Cytotoxicity against dog MDCK cells assessed as morphological alterations incubated for 24 hrs followed by compound wash out measured after 24 hrs by microscopic analysis. The class given is cell-based, Canis lupus familiaris. In short, it runs like this: as §1
Data set [3] has as its system MDCK. In words: Cytotoxicity against dog MDCK cells assessed as modification of cell multiplication rate incubated for 24 hrs followed by compound wash out measured after 24 hrs by cell counting analysis. The class given is cell-based, Canis lupus familiaris. In short, it runs like this: as §1
For data set [4], the system named is Influenza A virus. In words: Antiviral activity against Influenza virus A/Puerto Rico/8/34 H1N1 infected in dog MDCK cells incubated at 1 hr post-infection measured after 24 hrs by hemagglutininating unit assay. The following applies: A/Puerto Rico/8/1934(H1N1). The class given is functional, organism-based. In short, it runs like this:
(§2)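 MDCK cells infected with PR8; 1 h after adsorption they were washed, and compound (5–20 μg/ml) or DMSO was added and kept on throughout. Virus released into the supernatant was titrated by HAU assay 24 h p.i. Yield is a percentage of control infected cells given 0.02% DMSO. Means of four experiments, each in duplicate.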

The test system of data set [5] is Influenza A virus. In words: Antiviral activity against Influenza virus A/Puerto Rico/8/34 H1N1 infected in dog MDCK cells assessed as inhibition of viral replication at 20 ug/mL incubated at 1 hr post-infection measured after 24 hrs by hemagglutininating unit assay relative to control. The class given is functional. The following applies: A/Puerto Rico/8/1934(H1N1). A digest of the protocol: as §2

Data set [6] relates to Influenza A virus. The experiment in a line: Antiviral activity against Influenza virus A/Puerto Rico/8/34 H1N1 infected in dog MDCK cells incubated for 1 hr prior to infection by hemagglutininating unit assay. The class given is functional, organism-based. The conditions noted are these: A/Puerto Rico/8/1934(H1N1). In short, it runs like this:
(§3)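 Timing variants, each read by HAU of virus yield from MDCK cells: PR8 stock preincubated 1 h with compound before infection; compound present only during the 1 h adsorption; or cells pretreated overnight with washout just before viral challenge.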

In data set [7] the test system is Influenza A virus. In words: Antiviral activity against Influenza virus A/Puerto Rico/8/34 H1N1 infected in dog MDCK cells incubated for 1 hr post-infection followed by compound washout by hemagglutininating unit assay. The class given is functional, organism-based. The conditions noted are these: A/Puerto Rico/8/1934(H1N1).
The subject of data set [8] is Influenza A virus. In words: Antiviral activity against Influenza virus A/Puerto Rico/8/34 H1N1 infected in dog MDCK cells incubated overnight prior to infection followed by compound washout by hemagglutininating unit assay. The class given is functional, organism-based. The conditions noted are these: A/Puerto Rico/8/1934(H1N1). In short, it runs like this:
as §3

The test system of data set [9] is Influenza A virus. The experiment in a line: Antiviral activity against Influenza virus A/Puerto Rico/8/34 H1N1 infected in dog MDCK cells incubated at 2 hrs post-infection measured after 24 hrs by hemagglutininating unit assay relative to control. The class given is functional, A/Puerto Rico/8/1934(H1N1). In short, it runs like this: (§4)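 Treatment of PR8-infected MDCK cells started at 2, 4, 6 or 8 h p.i. and compound stayed in the medium through 24 h p.i. Virus yield in the supernatant was read by HAU at 24 h p.i. as a percentage of DMSO-treated control infected cells. Means of two experiments, each in duplicate.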

Data set [10] relates to Influenza A virus. In words: Antiviral activity against Influenza virus A/Puerto Rico/8/34 H1N1 infected in dog MDCK cells incubated at 4 hrs post-infection measured after 24 hrs by hemagglutininating unit assay relative to control. The class given is functional, A/Puerto Rico/8/1934(H1N1). In short, it runs like this:
as §4

In data set [11] the test system is Influenza A virus. The experiment in a line: Antiviral activity against Influenza virus A/Puerto Rico/8/34 H1N1 infected in dog MDCK cells incubated at 6 hrs post-infection measured after 24 hrs by hemagglutininating unit assay relative to control. The following applies: A/Puerto Rico/8/1934(H1N1). The class given is functional, organism-based. In short, it runs like this: as §4

The subject of data set [12] is Influenza A virus. The experiment in a line: Antiviral activity against Influenza virus A/Puerto Rico/8/34 H1N1 infected in dog MDCK cells incubated at 8 hrs post-infection measured after 24 hrs by hemagglutininating unit assay relative to control. The class given is functional, organism-based. The conditions noted are these: A/Puerto Rico/8/1934(H1N1). A digest of the protocol: as §4

The test system of data set [13] is MDCK. The experiment in a line: Inhibition of PKC/p38MAPK-mediated nuclear-cytoplasmic viral ribonucleoprotein export in dog MDCK cells infected with Influenza virus A/Puerto Rico/8/34 H1N1 measured at 8 hrs post-infection by inmmunofluorescence. The class given is cell-based. The following applies: Canis lupus familiaris. A digest of the protocol: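 MDCK cells were infected with PR8 at 1 M.O.I. for single-cycle replication. At 8 h p.i. cells were fixed, permeabilized and stained with DAPI, then with anti-NP primary and FITC-conjugated secondary antibody. NP localization was assessed by fluorescence microscopy.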

Data set [14] has as its system MDCK. In words: Inhibition of PKC/p38MAPK-mediated nuclear-cytoplasmic viral nucleoprotein export in dog MDCK cells infected with Influenza virus A/Puerto Rico/8/34 H1N1 assessed as decrease in nucleoprotein level in cytoplasm measured at 8 hrs post-infection by Western blot analysis. The class given is cell-based. The following applies: Canis lupus familiaris. In short, it runs like this:
(§5)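 Cytosolic and nuclear extracts from treated and untreated infected MDCK cells were run on SDS-PAGE and immunoblotted with anti-NP antibodies. Blots were stripped and reprobed for α-tubulin (cytosol) or lamin A/C (nucleus). Densitometry is given as the NP/tubulin or NP/lamin ratio; one representative experiment of three.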
A general note: Immunoblotting shows a protein as a band on a membrane.

Data set [15] deals with MDCK. The experiment in a line: Inhibition of PKC/p38MAPK-mediated nuclear-cytoplasmic viral nucleoprotein export in dog MDCK cells infected with Influenza virus A/Puerto Rico/8/34 H1N1 assessed as increase in nucleoprotein level in nucleus measured at 8 hrs post-infection by Western blot analysis. The class given is cell-based. The conditions noted are these: Canis lupus familiaris. A digest of the protocol:
as §5

Data set [16] addresses T1, Protein kinase C (PKC) (Homo sapiens) (UniProt O94806+P41743+P17252+P05129+Q05655+P05771+Q05513+Q02156+P24723+Q15139+Q04759). The experiment in a line: Inhibition of PKC-mediated PKD phosphorylation in human NCI-H292 cells infected with Influenza virus A/Puerto Rico/8/34 H1N1 measured at 6 hrs post-infection by immunoblotting analysis. The class given is cell-based. A digest of the protocol:
(§6)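 NCI-H292 cells, mock- or PR8-infected at 1 M.O.I., were treated and lysed 6 h p.i. Lysates were run on 10% SDS–PAGE and blotted with rabbit anti-phospho-PKD, -ERK1/2, -p38MAPK or -JNK antibodies. Membranes were then stripped and reprobed for the corresponding total proteins.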

For data set [17], the target named is T1, Protein kinase C (PKC) (Homo sapiens). In words: Inhibition of PKC-mediated p38MAPK phosphorylation in human NCI-H292 cells infected with Influenza virus A/Puerto Rico/8/34 H1N1 measured at 6 hrs post-infection by immunoblotting analysis. The class given is cell-based. In short, it runs like this:
as §6

For data set [18] the target is unchanged. In words: Inhibition of PKC-mediated JNK phosphorylation in human NCI-H292 cells infected with Influenza virus A/Puerto Rico/8/34 H1N1 measured at 6 hrs post-infection by immunoblotting analysis. The class given is cell-based. In short, it runs like this: as §6
The target is the same in data set [19]. The experiment in a line: Inhibition of PKC-mediated ERK1 phosphorylation in human NCI-H292 cells infected with Influenza virus A/Puerto Rico/8/34 H1N1 measured at 6 hrs post-infection by immunoblotting analysis. The class given is cell-based. A digest of the protocol: as §6
Data set [20] shares this target. In words: Inhibition of PKC-mediated ERK2 phosphorylation in human NCI-H292 cells infected with Influenza virus A/Puerto Rico/8/34 H1N1 measured at 6 hrs post-infection by immunoblotting analysis. The class given is cell-based. A digest of the protocol: as §6
Data set [21] concerns Influenza A virus. In words: Downregulation of HA protein expression in Influenza virus A/Puerto Rico/8/34 H1N1 infected in dog MDCK cells measured at 24 hrs post-infection. The class given is functional, organism-based. The following applies: A/Puerto Rico/8/1934(H1N1). A digest of the protocol: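 PR8-infected MDCK cells, untreated or treated, were lysed at 24 h. Homogenates were run on 12% gels under reducing conditions, blotted to nitrocellulose and probed with goat polyclonal anti-influenza antibodies. Densitometry was expressed as the ratio of each viral protein to actin, relative to untreated infected cells.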

The test system of data set [22] is MDCK. In words: Restoration of GSH level in dog MDCK cells infected with Influenza virus A/Puerto Rico/8/34 H1N1 assessed as impairment of viral protein localization on plasma membrane measured at 24 hrs post-infection by immunofluorescence assay. The class given is functional, cell-based. The conditions noted are these: Canis lupus familiaris.
Data set [23] deals with MDCK. The experiment in a line: Restoration of GSH level in dog MDCK cells infected with Influenza virus A/Puerto Rico/8/34 H1N1 assessed as viral protein localization on peri-nuclear zone measured at 24 hrs post-infection by immunofluorescence assay. The conditions noted are these: Canis lupus familiaris. The class given is functional, cell-based.

Activity calls are given as the source filed them. No cut-off for these calls is given here.

Turning to `O=C1/C(=C/c2ccc(O)c(O)c2)COC/C1=C\c1ccc(O)c(O)c1`, the Activity result with MDCK [1] was “Non-toxic”; in the data set on MDCK [2] it was “Non-toxic”; with MDCK [3] it was “Non-toxic”; with Influenza A virus [4], “Dose-dependent effect”; in the data set on Influenza A virus [9], 79%; with Influenza A virus [10] it was 79%. Further, the inhibition (commonly the relative decrease from the control value, in per cent) at 20 µg/mL in the data set with Influenza A virus [5] is 75%. The outcome in the data set with Influenza A virus [6], with Influenza A virus [7], in the data set on Influenza A virus [8] and with Influenza A virus [12] was inactive. The outcome in the data set with Influenza A virus [11], in the data set with Influenza A virus [21], in the data set on MDCK [22] and in the data set with MDCK [23] was Active. Further, the inhibition entry (in the data set on MDCK [13]; in the data set on MDCK [14]; with MDCK [15]; in [16]; in data set [17]; in [18]) was “Active” each time. Also, the inhibition entry in data set [19] and in data set [20] was “inactive” throughout.

For `O=C(/C=C/c1ccc(O)cc1)c1ccc(O)cc1O` [ISOLIQUIRITIGENIN], the Activity result in the data set with MDCK [1] is “Non-toxic”; in the data set on MDCK [2] it was “Non-toxic”; in the data set with MDCK [3], “Non-toxic”; in the data set with Influenza A virus [4], “Dose-dependent effect”; with Influenza A virus [9], 79%; in the data set with Influenza A virus [10], 79%. In addition, the inhibition entry (with Influenza A virus [5]; with MDCK [13]; in the data set with MDCK [14]; in the data set on MDCK [15]; in data set [16]; in data set [17]) was “Active” in each case. Further, in data set [18], the inhibition entry is “Active”. Moreover, the outcome in the data set with Influenza A virus [6], with Influenza A virus [7], with Influenza A virus [8] and in the data set on Influenza A virus [12] was inactive. The outcome in the data set with Influenza A virus [11], in the data set with Influenza A virus [21], in the data set on MDCK [22] and with MDCK [23] was Active. Further, the inhibition result in data set [19] and in data set [20] was “inactive” throughout.

The values are drawn from ChEMBL document CHEMBL2146419, “Effects of polyphenol compounds on influenza A virus replication and definition of their mechanism of action” (Bioorg Med Chem, 2012).
